Experimental data taken from ChEMBL document CHEMBL4028889 (2017).
Active and inactive are the calls of the source. The rule behind the calls is not given here.

Experiments:
PC-12 [1] = assay: Neuroprotective activity against etoposide-induced apoptosis in rat PC12 cells assessed as increase in Bcl2/Bax ratio at 3 uM pretreated for 4 hrs followed by etoposide challenge measured after 24 hrs by Western blot method; assay type: functional
Procedure, shortened: (§1)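 PC12 cells were pretreated 4 h with compound before etoposide and lysed after 24 or 48 h. 50 μg protein was run on 10% SDS gel and blotted. Probes were Bcl-2 (1:1000), Bax (1:500) and actin, with HRP chemiluminescence and densitometric Bcl-2/Bax ratio. n = 2, mean ± SEM.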

PC-12 [2] = assay: Neuroprotective activity in rat PC12 cells assessed as decrease in H2O2-induced reactive oxygen species generation at 10 uM by CellROX/DAPI-blue staining-based fluorescence microscopic method; assay type: functional, cell-based
Procedure, shortened: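 PC12 cells were grown in RPMI with 10% horse serum and 5% FBS on collagen-coated plates. ROS was induced with H2O2 and cells exposed to compound. Staining used CellROX green plus DAPI, imaged by fluorescence microscopy at 40×.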

PC-12 [3] = assay: Neuroprotective activity against H2O2-induced apoptosis in rat PC12 cells assessed as increase in cell viability at 1 to 30 uM after 4 hrs by PrestoBlue assay; assay type: functional, cell-based
Procedure, shortened: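 PC12 cells were exposed to 400 μM H2O2 with compounds at 1–30 μM. Viability was measured after 4 h with PrestoBlue.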

[4] = target: T1, Glutamate [NMDA] receptor (Homo sapiens) (UniProt Q05586+Q12879+Q13224+O15399+O60391+Q14957+Q8TCU5); assay: Antagonist activity at NMDA receptor in human IMR90-c4 cells assessed as decrease in NMDA-mediated reduction in cell viability at 30 uM by PrestoBlue assay; assay type: cell-based
Procedure, shortened: (§2)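 IMR90-c4 iPSCs differentiated to neurons (NSC, NPC, then 21 days maturation on poly-D-lysine/laminin). Neurons challenged with 500 μM NMDA. Viability read with PrestoBlue. n = 1 with 4 technical replicates, mean ± SEM.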

IMR90-c4 [5] = assay: Neuroprotective activity against etoposide-induced apoptosis in human IMR90-c4 cells assessed as increase in cell viability at 10 to 30 uM pretreated for 4 hrs followed by etoposide challenge measured after 36 hrs by PrestoBlue assay; assay type: functional, cell-based
Procedure, shortened: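 Neurons derived from IMR90-c4 iPSCs were seeded at 16000 cells/well on poly-D-lysine/laminin and matured at 37 °C, 5% CO2. Compound pretreatment lasted 4 h before 15 μg/mL etoposide. PrestoBlue fluorescence (ex 560/em 590 nm) was read after 36 h.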

[6] = target: T1, Glutamate [NMDA] receptor (Homo sapiens); assay: Antagonist activity at NMDA receptor in human IMR90-c4 cells assessed as decrease in NMDA-mediated reduction in cell viability at 0.1 to 10 uM by PrestoBlue assay; assay type: cell-based; procedure, shortened: as §2
PC-12 [7] = assay: Neuroprotective activity against etoposide-induced apoptosis in rat PC12 cells assessed as increase in Bcl2/Bax ratio at 3 uM pretreated for 4 hrs followed by etoposide challenge measured after 48 hrs by Western blot method; assay type: functional, cell-based; procedure, shortened: as §1
PC-12 [8] = assay: Induction of autophagy in rat PC12 cells at 3 uM after 48 hrs by MDC staining-based flow cytometric method relative to control; assay type: functional
Procedure, shortened: (§3)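 PC12 cells were treated for 48 h and then stained with 0.5 mM monodansylcadaverine for 30 min at 37 °C. Trypsinized cells were pooled with floating cells and resuspended in PBS/1% FBS. 10000 cells were read by flow cytometry in the FITC channel after gating out debris. MDC staining is expressed relative to vehicle.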

IMR90-c4 [9] = assay: Neuroprotective activity against etoposide-induced apoptosis in human IMR90-c4 cells assessed as increase in cell viability at 3 to 30 uM pretreated for 4 hrs followed by etoposide challenge measured after 36 hrs by PrestoBlue assay; assay type: functional, cell-based
Procedure, shortened: (§4)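 IMR90-c4 iPSC-derived neurons were plated at 16000 cells/well on poly-D-lysine/laminin and matured. They were pretreated 4 h with compound, then given 15 μg/mL etoposide. Viability was read at 36 h by PrestoBlue fluorescence (ex 560/em 590 nm).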

PC-12 [10] = assay: Induction of autophagy in rat PC12 cells after 48 hrs by MDC staining-based flow cytometric method; assay type: functional, cell-based; procedure, shortened: as §3
PC-12 [11] = assay: Induction of autophagy in rat PC12 cells assessed as increase in beclin 1 expression after 24 hrs by Western blot method; assay type: functional, cell-based
Procedure, shortened: (§5)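 PC12 lysates were taken after 24 h of compound treatment. 50 μg protein was run on 10% SDS gel and transferred to nitrocellulose. Blots were blocked in 5% BSA, probed overnight at 4 °C with beclin 1 (1:2000) and actin (1:5000), then HRP secondary. Chemiluminescence was quantified by densitometry.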

PC-12 [12] = assay: Neuroprotective activity against etoposide-induced apoptosis in rat PC12 cells assessed as cell viability at 3 uM pretreated for 4 hrs followed by etoposide challenge measured after 48 hrs by PrestoBlue assay (reference value: 52.13 +/- 1.13%); assay type: functional; settings: read-out: Activity
Procedure, shortened: (§6)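 PC12 cells were plated at 50000/well on collagen-coated plates and left overnight. They were pretreated 4 h with compound, then given 15 μg/mL etoposide. Viability was read at 48 h by PrestoBlue (ex 560/em 590 nm). n = 3, mean ± SEM, as % viability.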

PC-12 [13] = assay: Neuroprotective activity against etoposide-induced apoptosis in rat PC12 cells assessed as cell viability at 0.1 uM pretreated for 4 hrs followed by etoposide challenge measured after 48 hrs by PrestoBlue assay relative to control; assay type: functional; settings: read-out: Activity; procedure, shortened: as §6
PC-12 [14] = assay: Neuroprotective activity against etoposide-induced apoptosis in rat PC12 cells assessed as cell viability at 0.3 uM pretreated for 4 hrs followed by etoposide challenge measured after 48 hrs by PrestoBlue assay relative to control; assay type: functional; settings: read-out: Activity; procedure, shortened: as §6
[15] = Neuroprotective activity against etoposide-induced apoptosis in human IMR90-c4 cells assessed as increase in cell viability at 3 uM pretreated for 4 hrs followed by etoposide challenge measured after 36 hrs by PrestoBlue assay relative to control; assay type: functional; procedure, shortened: as §4
PC-12 [16] = assay: Neuroprotective activity against etoposide-induced apoptosis in rat PC12 cells assessed as increase in cell viability at 0.1 uM pretreated for 4 hrs followed by etoposide challenge measured after 48 hrs by PrestoBlue assay relative to control; assay type: functional, cell-based; procedure, shortened: as §6
[17] = target: T1, Glutamate [NMDA] receptor (Homo sapiens); assay: Antagonist activity at NMDA receptor in human IMR90-c4 cells assessed as decrease in NMDA-mediated reduction in cell viability at 0.1 to 30 uM by PrestoBlue assay; assay type: cell-based
Procedure, shortened: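 Neurons differentiated from IMR90-c4 iPSCs over roughly 21 days, then challenged with 500 μM NMDA. Viability was read with PrestoBlue. n = 1 with 4 technical replicates; % viability given as mean ± SEM.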

PC-12 [18] = assay: Induction of autophagy in rat PC12 cells assessed as increase in beclin 1 expression at 10 uM after 24 hrs by Western blot method relative to control; assay type: functional; procedure, shortened: as §5
PC-12 [19] = assay: Induction of autophagy in rat PC12 cells assessed as increase in beclin 1 expression at 3 uM after 24 hrs by Western blot method relative to control; assay type: functional; procedure, shortened: as §5
PC-12 [20] = assay: Induction of autophagy in rat PC12 cells at 10 uM after 48 hrs by MDC staining-based flow cytometric method relative to control; assay type: functional; procedure, shortened: as §3

Structure (SMILES) | Activity (PC-12 [1]) | Activity (PC-12 [2]) | Activity (PC-12 [3]) | Activity (PC-12 [7]) | fold change (FC) (PC-12 [8]) | Activity (PC-12 [10]) | viability at 3 µM (PC-12 [12]) [%] | inhibition [17] | also measured
CCOC(=O)Nc1ccc(NCc2ccc(F)cc2)cc1N [EZOGABINE] | 64% | Active | Active | inactive | 2 | – | – | – | inhibition [4]: Active; Activity (IMR90-c4 [5]): Active; inhibition [6]: inactive
CCOC(=O)Nc1ccc(NCc2ccc(OC(F)(F)F)cc2)nc1N | – | – | – | inactive | – | Dose-dependent effect | 80.6 | – | Activity (IMR90-c4 [9]): Active; Activity (PC-12 [11]): Dose-dependent effect; viability at 0.1 µM (PC-12 [13]): 77%
CCOC(=O)Nc1cnc(NCc2ccc(F)cc2)cc1C | – | – | – | – | – | – | 53.8 | – | –
CCOC(=O)Nc1ccc(NCc2ccc(SC(F)(F)F)cc2)nc1N | – | – | – | inactive | 8 | Dose-dependent effect | – | – | viability at 0.3 µM (PC-12 [14]): 93%; Activity [15]: 71%; Activity (PC-12 [16]): Active
C=CCOC(=O)Nc1ccc(NCc2ccc(F)cc2)nc1N | 150% | inactive | inactive | inactive | 2 | – | 84.9 | inactive | –
CCOC(=O)Nc1ccc(NCc2ccc(C)cc2)nc1 | – | – | – | – | – | – | 64.3 | – | –
CCOC(=O)Nc1ccc(NCCc2ccc(F)cc2)nc1N | – | – | – | – | – | – | 59.3 | – | –
CCCCCCOC(=O)Nc1ccc(NCc2ccc(F)cc2)nc1N | – | – | – | – | – | – | 78.5 | – | –
CCOC(=O)Nc1ccc(NCc2ccc(Cl)cc2)nc1N | inactive | – | inactive | inactive | >5 | Dose-dependent effect | 64.3 | inactive | Activity (PC-12 [18]): 104%; Activity (PC-12 [19]): -20%; fold change (FC) (PC-12 [20]): >12
Nc1nc(NCc2ccc(F)cc2)ccc1NC(=O)OCc1ccccc1 | – | inactive | inactive | Active | 3 | – | 81.2 | inactive | Activity (IMR90-c4 [9]): Active; Activity [15]: 79%; Activity (PC-12 [16]): Active
